Assay results gathered from unrelated publications.
Target: Tyrosine-protein kinase Fyn (FYN, Homo sapiens, UniProt P06241)

| SMILES | assay | setting | remaining binding [%] |
| --- | --- | --- | --- |
| C[C@H]1CCN(c2nccc(-c3cnn4ncccc34)n2)C1 | binding | 1 µM | 100 |
| C=CC(=O)N1CCC(C(=O)NCC(=O)N2CCN(c3nc(-c4cnc(N)nc4C(F)F)nc(N4CCOCC4)n3)CC2)CC1 | binding, competition with immobilised ligand | 1 µM | 100 |
| CS(=O)(=O)N1CCCC(NC(=O)[C@H](CCC2CCCCC2)NC(=O)c2ccc(CNC(=O)c3cnc4ccccn34)cc2)C1 (some centres unmarked) | cell-free assay, competition with immobilised ligand | 0.1 µM | 80 |
| c1cncc(-c2cccc(Nc3nccc(NC4CCCCC4)n3)c2)c1 | binding, competition with immobilised ligand | 10 µM | 45 |
| Cc1cnn2ncc(-c3ccnc(N(C)C)n3)c2c1 | binding | 1 µM | 98 |
| FC(F)(F)Oc1cccc(-c2cnc3ccc(-c4ccncc4)nn23)c1 | cell-free assay, competition with immobilised ligand | 5 µM | 51 |
| O=C(NCC1CCOCC1)c1n[nH]cc1NC(=O)c1c(F)cccc1F | binding, competition with immobilised ligand | 1 µM | 100 |
| COc1ccnn2ncc(-c3ccnc(N(C)C)n3)c12 | binding | 1 µM | 100 |
| C[C@@H]1CN(c2cc(-c3n[nH]c4ccc(OC5(C)CC5)cc34)ncn2)C[C@H](C)O1 | cell-free assay, competition with immobilised ligand | 0.1 µM | 100 |
| O=C(NCCCN1CCOCC1)c1ccc(Nc2nccc(-c3cc4ccccc4s3)n2)cc1 | binding, competition with immobilised ligand | 1 µM | 94 |
| COc1ccc2c(c1)O[C@H](c1ccc(OC)c(OC)c1)C[C@@H]2NC(=O)C1(c2ccc3c(c2)OC(F)(F)O3)CC1 | cell-free assay, competition with immobilised ligand | 1 µM | 100 |
| CN(C)c1nccc(-c2cnc3ncccn23)n1 | binding | 1 µM | 99 |
| CCOCCn1cc(C(=O)Nc2ccc(-n3nc(-c4cccnc4)cc3C(F)(F)F)cn2)ccc1=O | cell-free assay, competition with immobilised ligand | 1 µM | 53 |
| O=C(c1ccc(Nc2ncc(Cl)c(-c3cc4ccccc4s3)n2)cc1)N1CCC(N2CCCC2)CC1 | binding, competition with immobilised ligand | 1 µM | 96 |
| CS(=O)(=O)NCC[C@H](NC(=O)c1cncc2c1cnn2-c1ccc(F)cc1)c1ccnc(S(C)(=O)=O)c1 | cell-free assay, competition with immobilised ligand | 1 µM | 100 |
| CNC(=O)[C@@H]1CC[C@@H](n2c(-c3ccc4cnccc4c3)nc3ccc(C(=O)NCc4cccc(C(N)=O)c4)cc32)C1 | binding, competition with immobilised ligand | 1 µM | 100 |
| O=C(NCc1ncc(C(F)(F)F)cc1Cl)c1ccc2c(c1)C1(CCS(=O)(=O)CC1)[C@H](C1CC1)N2S(=O)(=O)c1ccc(F)cc1 | cell-free assay, competition with immobilised ligand | 1 µM | 100 |
| COc1cnc(Nc2cccc(S(N)(=O)=O)c2)nc1N1CCN(c2ccccc2)CC1 | binding, competition with immobilised ligand | 1 µM | 99 |
| CC1CCCN1c1nccc(-c2cnn3ncccc23)n1 (centres unmarked) | binding | 1 µM | 69 |
| O=C(c1ccc(Nc2nccc(-c3cc4ccccc4s3)n2)cc1)N1CCC(N2CCCC2)CC1 | binding, competition with immobilised ligand | 1 µM | 85 |
